Molecules are shown by their SMILES.

The test can be described thus: Selectivity coefficient as ratio of Kcat/Km for MAO-A and Kcat/Km for MAO-B. The gist of the method: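 Selectivity coefficient: MAO-A kcat/KM divided by MAO-B kcat/KM. Each value came from spectrophotometric initial-rate kinetics at 100–2000 μM substrate in 100 mM sodium phosphate pH 7.4, with 0.16 μM MAO-A or 0.08 μM MAO-B, and double-reciprocal plot analysis.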
As to `CN1CC=C(Oc2ccccc2Cl)CC1`, the Selectivity coefficient came to 2.99. Take `Cc1ccc(OC2=CCN(C)CC2)cc1`: the Selectivity coefficient is 0.3. As for `COc1ccccc1OC1=CCN(C)CC1`, the Selectivity coefficient turned out to be 1.01. On to `CN1CC=C(Oc2ccccc2-c2ccccc2)CC1`, for which the Selectivity coefficient worked out at 4.35. Turning to `CN1CC=C(Oc2cccc(Cl)c2)CC1`, the Selectivity coefficient turned out to be 5.99.

Take `CN1CC=C(c2ccccc2)CC1`: the Selectivity coefficient came to 0.03. To `CN1CC=C(Oc2ccc(Cl)cc2)CC1` belongs 2.15. To `CN1CC=C(Oc2ccccc2[N+](=O)[O-])CC1` belongs 1.7; to `CN1CC=C(Oc2ccccc2)CC1`, 0.57. To `CN1CC=C(Oc2cccc([N+](=O)[O-])c2)CC1` belongs 1.21; to `CN1CC=C(Oc2cccc(-c3ccccc3)c2)CC1`, 8.74. Turning to `CN1CC=C(Oc2ccc([N+](=O)[O-])cc2)CC1`, the Selectivity coefficient amounted to 2.53.

Regarding `CN1CC=C(Oc2ccc(-c3ccccc3)cc2)CC1`, the Selectivity coefficient was 4.71. For the compound `CN1CC=C(Cc2ccccc2)CC1`, the Selectivity coefficient came out at 0.08. With `COc1ccc(OC2=CCN(C)CC2)cc1`, the Selectivity coefficient is 2.08.

Take `COc1cccc(OC2=CCN(C)CC2)c1`: the Selectivity coefficient stood at 3.88. To `Cc1ccccc1OC1=CCN(C)CC1` belongs 1.4. For `Cc1cccc(OC2=CCN(C)CC2)c1`, the Selectivity coefficient was found to be 1.16.

The values above are taken from ChEMBL document CHEMBL1128681, “Studies on the monoamine oxidase (MAO)-catalyzed oxidation of phenyl-substituted 1-methyl-4-phenoxy-1,2,3,6-tetrahydropyridine derivatives: factors contributing to MAO-A and MAO-B selectivity” (J Med Chem, 1995).
